According to ChEMBL document CHEMBL4052823, “Extra Sugar on Vancomycin: New Analogues for Combating Multidrug-Resistant Staphylococcus aureus and Vancomycin-Resistant Enterococci” (J Med Chem, 2018):
Converted amounts (≈) assume the structure as drawn.

Tests used:
Type in all cases: functional
Staphylococcus aureus [1] = test: Antibacterial activity against vancomycin/methicillin-susceptible Staphylococcus aureus Newman […] after 24 hrs by broth microdilution method
How it was run: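 Broth microdilution in cation-adjusted Mueller-Hinton II broth. […] Each well received ~10^5 CFU of exponential-phase bacteria and was incubated at 37 °C for 24 h. MIC was taken as the lowest concentration giving complete growth inhibition, interpreted per CLSI.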

Staphylococcus aureus [2] = test: Antibacterial activity against healthcare-associated methicillin-resistant/vancomycin-intermediate Staphylococcus aureus Mu50 after 24 hrs by broth microdilution method; conditions: Mu50, 24 h
How it was run: (§1)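 Broth microdilution in cation-adjusted Mueller-Hinton II broth. DMSO stocks were diluted in broth and twofold serially from 128 to 0.0625 μg/mL or lower. Each well was inoculated with ~10^5 CFU of exponential-phase bacteria and incubated at 37 °C for 24 h. MIC was the lowest concentration giving complete growth inhibition, read per CLSI. Growth controls contained broth plus DMSO.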

Enterococcus faecium [3] = test: Antibacterial activity against glycopeptide-resistant Enterococcus faecium Efm-HS-0649 vanA after 24 hrs by broth microdilution method; conditions: Efm-HS-0649, 24 h; how it was run: as §1
Enterococcus faecium [4] = test: Antibacterial activity against glycopeptide-resistant Enterococcus faecium Efm-HS-06188 vanA after 24 hrs by broth microdilution method; conditions: Efm-HS-06188, 24 h; how it was run: as §1
Enterococcus faecium [5] = test: Antibacterial activity against glycopeptide-resistant Enterococcus faecium Efm-HS-0847 vanM after 24 hrs by broth microdilution method; conditions: Efm-HS-0847, 24 h; how it was run: as §1
Enterococcus faecium [6] = test: Antibacterial activity against glycopeptide-resistant Enterococcus faecium Efm-HS-08257 vanM after 24 hrs by broth microdilution method; conditions: Efm-HS-08257, 24 h; how it was run: as §1
Enterococcus faecium [7] = test: Antibacterial activity against glycopeptide-resistant Enterococcus faecium Efm-HS-vb01 vanB after 24 hrs by broth microdilution method; conditions: Efm-HS-vb01, 24 h; how it was run: as §1

Row | Compound | MIC90 (Staphylococcus aureus [1]) [µg/mL] | MIC90 (Staphylococcus aureus [2]) [µg/mL] | MIC (Enterococcus faecium [3]) [µg/mL] | MIC (Enterococcus faecium [4]) [µg/mL] | MIC (Enterococcus faecium [5]) [µg/mL] | MIC (Enterococcus faecium [6]) [µg/mL] | MIC (Enterococcus faecium [7]) [µg/mL]
1 | CN[C@H](CC(C)C)C(=O)N[C@H]1C(=O)N[C@@H](CC(N)=O)C(=O)N[C@H]2C(=O)N[C@H]3C(=O)N[C@H](C(=O)N[C@H](C(=O)NCCCN(C)C)c4cc(O)c(CNCCCNC(=O)[C@H](O)[C@@H](O)[C@H](O)[C@H](O)CO)c(O)c4-c4cc3ccc4O)[C@H](O)c3ccc(c(Cl)c3)Oc3cc2cc(c3O[C@@H]2O[C@H](CO)[C@@H](O)[C@H](O)[C@H]2O[C@H]2C[C@](C)(NCc3ccc(-c4ccc(Cl)cc4)cc3)[C@H](O)[C@H](C)O2)Oc2ccc(cc2Cl)[C@H]1O | 1 (≈ 0.5 µM) | 2 (≈ 1 µM) | 1 (≈ 0.5 µM) | 2 (≈ 1 µM) | 2 (≈ 1 µM) | 1 (≈ 0.5 µM) | 8 (≈ 4 µM)
2 | CN[C@H](CC(C)C)C(=O)N[C@H]1C(=O)N[C@@H](CC(N)=O)C(=O)N[C@H]2C(=O)N[C@H]3C(=O)N[C@H](C(=O)N[C@H](C(=O)O)c4cc(O)c(CNCP(=O)(O)O)c(O)c4-c4cc3ccc4O)[C@H](O)c3ccc(c(Cl)c3)Oc3cc2cc(c3O[C@@H]2O[C@H](CO)[C@@H](O)[C@H](O)[C@H]2O[C@H]2C[C@](C)(NCc3ccc(-c4ccc(Cl)cc4)cc3)[C@H](O)[C@H](C)O2)Oc2ccc(cc2Cl)[C@H]1O | 0.5 (≈ 0.282 µM) | 0.5 (≈ 0.282 µM) | 2 (≈ 1.13 µM) | 4 (≈ 2.26 µM) | 2 (≈ 1.13 µM) | 0.12 (≈ 0.0677 µM) | 0.25 (≈ 0.141 µM)
3 | CCc1ccc(CN[C@@]2(C)C[C@H](O[C@H]3[C@H](Oc4c5cc6cc4Oc4ccc(cc4Cl)[C@@H](O)[C@@H](NC(=O)[C@@H](CC(C)C)NC)C(=O)N[C@@H](CC(N)=O)C(=O)N[C@H]6C(=O)N[C@H]4C(=O)N[C@H](C(=O)N[C@H](C(=O)O)c6cc(O)c(CNCCCNC(=O)[C@H](O)[C@@H](O)[C@H](O)[C@H](O)CO)c(O)c6-c6cc4ccc6O)[C@H](O)c4ccc(c(Cl)c4)O5)O[C@H](CO)[C@@H](O)[C@@H]3O)O[C@@H](C)[C@H]2O)cc1 | 4 (≈ 2.18 µM) | 8 (≈ 4.37 µM) | – | – | – | – | –
4 | CN[C@H](CC(C)C)C(=O)N[C@H]1C(=O)N[C@@H](CC(N)=O)C(=O)N[C@H]2C(=O)N[C@H]3C(=O)N[C@H](C(=O)N[C@H](C(=O)O)c4cc(O)c(CNCCCNC(=O)[C@H](O)[C@@H](O)[C@H](O)[C@H](O)CO)c(O)c4-c4cc3ccc4O)[C@H](O)c3ccc(c(Cl)c3)Oc3cc2cc(c3O[C@@H]2O[C@H](CO)[C@@H](O)[C@H](O)[C@H]2O[C@H]2C[C@](C)(NCc3ccc(OCc4cccc(-c5ccccc5)c4C)c(Cl)c3)[C@H](O)[C@H](C)O2)Oc2ccc(cc2Cl)[C@H]1O | 0.5 (≈ 0.246 µM) | 1 (≈ 0.492 µM) | – | – | – | – | –
5 | CN[C@H](CC(C)C)C(=O)N[C@H]1C(=O)N[C@@H](CC(N)=O)C(=O)N[C@H]2C(=O)N[C@H]3C(=O)N[C@H](C(=O)N[C@H](C(=O)O)c4cc(O)c(CN[C@H]5C(O)O[C@H](CO)[C@H](O)[C@@H]5O)c(O)c4-c4cc3ccc4O)[C@H](O)c3ccc(c(Cl)c3)Oc3cc2cc(c3O[C@@H]2O[C@H](CO)[C@@H](O)[C@H](O)[C@H]2O[C@H]2C[C@](C)(NCc3ccc(C#C[Si](C)(C)C)cc3)[C@H](O)[C@H](C)O2)Oc2ccc(cc2Cl)[C@H]1O (stereo partly drawn) | 0.5 (≈ 0.274 µM) | 2 (≈ 1.09 µM) | – | – | – | – | –
6 | CCCCCCCCCC(=O)N[C@@]1(C)C[C@H](O[C@H]2[C@H](Oc3c4cc5cc3Oc3ccc(cc3Cl)[C@@H](O)[C@@H](NC(=O)[C@@H](CC(C)C)NC)C(=O)N[C@@H](CC(N)=O)C(=O)N[C@H]5C(=O)N[C@H]3C(=O)N[C@H](C(=O)N[C@H](C(=O)O)c5cc(O)c(CNCCCNC(=O)[C@H](O)[C@@H](O)[C@H](O)[C@H](O)CO)c(O)c5-c5cc3ccc5O)[C@H](O)c3ccc(c(Cl)c3)O4)O[C@H](CO)[C@@H](O)[C@@H]2O)O[C@@H](C)[C@H]1O | 32 (≈ 17.1 µM) | 64 (≈ 34.3 µM) | – | – | – | – | –
7 | CCCCCCCCCCN[C@@]1(C)C[C@H](O[C@H]2[C@H](Oc3c4cc5cc3Oc3ccc(cc3Cl)[C@@H](O)[C@@H](NC(=O)[C@@H](CC(C)C)NC)C(=O)N[C@@H](CC(N)=O)C(=O)N[C@H]5C(=O)N[C@H]3C(=O)N[C@H](C(=O)N[C@H](C(=O)O)c5cc(O)c(CNCCCNC(=O)[C@H](O)[C@@H](O)[C@H](O)[C@H](O)CO)c(O)c5-c5cc3ccc5O)[C@H](O)c3ccc(c(Cl)c3)O4)O[C@H](CO)[C@@H](O)[C@@H]2O)O[C@@H](C)[C@H]1O | 0.12 (≈ 0.0647 µM) | 0.5 (≈ 0.27 µM) | – | – | – | – | –
8 | CN[C@H](CC(C)C)C(=O)N[C@H]1C(=O)N[C@@H](CC(N)=O)C(=O)N[C@H]2C(=O)N[C@H]3C(=O)N[C@H](C(=O)N[C@H](C(=O)O)c4cc(O)c(CNCCO)c(O)c4-c4cc3ccc4O)[C@H](O)c3ccc(c(Cl)c3)Oc3cc2cc(c3O[C@@H]2O[C@H](CO)[C@@H](O)[C@H](O)[C@H]2O[C@H]2C[C@](C)(NCc3ccc(-c4ccncc4)cc3)[C@H](O)[C@H](C)O2)Oc2ccc(cc2Cl)[C@H]1O | 0.5 (≈ 0.296 µM) | 2 (≈ 1.18 µM) | – | – | – | – | –
9 | CCCCCCCCCCNCCN[C@@]1(C)C[C@H](O[C@H]2[C@H](Oc3c4cc5cc3Oc3ccc(cc3Cl)[C@@H](O)[C@@H](NC(=O)[C@@H](CC(C)C)NC)C(=O)N[C@@H](CC(N)=O)C(=O)N[C@H]5C(=O)N[C@H]3C(=O)N[C@H](C(=O)N[C@H](C(=O)O)c5cc(O)c(CNCCO[C@H]6O[C@H](CO)[C@@H](O)[C@H](O)[C@@H]6O)c(O)c5-c5cc3ccc5O)[C@H](O)c3ccc(c(Cl)c3)O4)O[C@H](CO)[C@@H](O)[C@@H]2O)O[C@@H](C)[C@H]1O | 1 (≈ 0.535 µM) | 2 (≈ 1.07 µM) | – | – | – | – | –
10 | CCCCCCc1ccc(CN[C@@]2(C)C[C@H](O[C@H]3[C@H](Oc4c5cc6cc4Oc4ccc(cc4Cl)[C@@H](O)[C@@H](NC(=O)[C@@H](CC(C)C)NC)C(=O)N[C@@H](CC(N)=O)C(=O)N[C@H]6C(=O)N[C@H]4C(=O)N[C@H](C(=O)N[C@H](C(=O)O)c6cc(O)c(CNCCCNC(=O)[C@H](O)[C@@H](O)[C@H](O)[C@H](O)CO)c(O)c6-c6cc4ccc6O)[C@H](O)c4ccc(c(Cl)c4)O5)O[C@H](CO)[C@@H](O)[C@@H]3O)O[C@@H](C)[C@H]2O)cc1 | 0.12 (≈ 0.0636 µM) | 0.5 (≈ 0.265 µM) | – | – | – | – | –
11 | CCCCCCCCCCNCCN[C@@]1(C)C[C@H](O[C@H]2[C@H](Oc3c4cc5cc3Oc3ccc(cc3Cl)[C@@H](O)[C@@H](NC(=O)[C@@H](CC(C)C)NC)C(=O)N[C@@H](CC(N)=O)C(=O)N[C@H]5C(=O)N[C@H]3C(=O)N[C@H](C(=O)N[C@H](C(=O)O)c5cc(O)c(CNCCO[C@@H]6O[C@H](CO)[C@H](O)[C@H](O)[C@H]6O)c(O)c5-c5cc3ccc5O)[C@H](O)c3ccc(c(Cl)c3)O4)O[C@H](CO)[C@@H](O)[C@@H]2O)O[C@@H](C)[C@H]1O | 0.5 (≈ 0.268 µM) | 2 (≈ 1.07 µM) | – | – | – | – | –
12 | CCc1ccc(CN[C@@]2(C)C[C@H](O[C@H]3[C@H](Oc4c5cc6cc4Oc4ccc(cc4Cl)[C@@H](O)[C@@H](NC(=O)[C@@H](CC(C)C)NC)C(=O)N[C@@H](CC(N)=O)C(=O)N[C@H]6C(=O)N[C@H]4C(=O)N[C@H](C(=O)N[C@H](C(=O)O)c6cc(O)c(CNCCO)c(O)c6-c6cc4ccc6O)[C@H](O)c4ccc(c(Cl)c4)O5)O[C@H](CO)[C@@H](O)[C@@H]3O)O[C@@H](C)[C@H]2O)cc1 | 2 (≈ 1.22 µM) | 4 (≈ 2.44 µM) | – | – | – | – | –
13 | C#Cc1ccc(CN[C@@]2(C)C[C@H](O[C@H]3[C@H](Oc4c5cc6cc4Oc4ccc(cc4Cl)[C@@H](O)[C@@H](NC(=O)[C@@H](CC(C)C)NC)C(=O)N[C@@H](CC(N)=O)C(=O)N[C@H]6C(=O)N[C@H]4C(=O)N[C@H](C(=O)N[C@H](C(=O)O)c6cc(O)c(CN[C@H]7C(O)O[C@H](CO)[C@H](O)[C@@H]7O)c(O)c6-c6cc4ccc6O)[C@H](O)c4ccc(c(Cl)c4)O5)O[C@H](CO)[C@@H](O)[C@@H]3O)O[C@@H](C)[C@H]2O)cc1 (stereo partly drawn) | 2 (≈ 1.14 µM) | 8 (≈ 4.56 µM) | – | – | – | – | –
14 | CCCCCCCCCN[C@@]1(C)C[C@H](O[C@H]2[C@H](Oc3c4cc5cc3Oc3ccc(cc3Cl)[C@@H](O)[C@@H](NC(=O)[C@@H](CC(C)C)NC)C(=O)N[C@@H](CC(N)=O)C(=O)N[C@H]5C(=O)N[C@H]3C(=O)N[C@H](C(=O)N[C@H](C(=O)O)c5cc(O)c(CNCCCNC(=O)[C@H](O)[C@@H](O)[C@H](O)[C@H](O)CO)c(O)c5-c5cc3ccc5O)[C@H](O)c3ccc(c(Cl)c3)O4)O[C@H](CO)[C@@H](O)[C@@H]2O)O[C@@H](C)[C@H]1O | 0.5 (≈ 0.272 µM) | 2 (≈ 1.09 µM) | – | – | – | – | –
